We go through 17 compounds from ChEMBL document CHEMBL3421616, “Conformational Restriction Leading to a Selective CB2 Cannabinoid Receptor Agonist Orally Active Against Colitis” (ACS Med Chem Lett, 2015).

pKi: −log10 of the molar value. Activity calls are given as the source filed them. No cut-off for these calls is given here. Some results are limits rather than exact numbers.

Data set [1] deals with Mus musculus. The data set is described as follows: Anticolitis activity in TNBS-induced C57Bl6 mouse acute colitis model assessed as downregulation of IL-1beta mRNA expression in colon at 10 mg/kg, po qd administered over 7 days, starting 2 days prior to TNBS challenge measured 5 days post TNBS challenge by real-time PCR analysis. The data set is classed as functional, organism-based. Details: dose 10 mg/kg. An outline of the steps: (§1)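 Mice given test article orally in carboxymethyl cellulose once daily at 0.1, 1 or 10 mg/kg for 7 days, beginning 2 days before TNBS colitis induction; vehicle-only (CMC) controls. Survival followed throughout; body weight loss, semiquantitative macroscopic colon score, histological score and colonic TNFα and IL-1β mRNA assessed at euthanasia 5 days after TNBS. Mean ± SEM, 10 mice per group.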

Data set [2] has as its system Mus musculus. Nature of the data set: Anticolitis activity in po dosed TNBS-induced C57Bl6 mouse acute colitis model assessed as decrease in bowel thickness and areas of ulceration administered as qd over 7 days, starting 2 days prior to TNBS challenge measured 5 days post TNBS challenge. The data set is classed as functional, organism-based. The procedure, abridged:
as §1

Data set [3] deals with Mus musculus. The data set is described as follows: Anticolitis activity in po dosed TNBS-induced C57Bl6 mouse acute colitis model assessed as reduction of body weight loss administered as qd over 7 days, starting 2 days prior to TNBS challenge measured 5 days post TNBS challenge. In kind it is functional, organism-based. An outline of the steps:
as §1

Data set [4] relates to Mus musculus. Nature of the data set: Anticolitis activity in TNBS-induced C57Bl6 mouse acute colitis model assessed as reduction of mortality rate at 0.1 to 10 mg/kg, po qd administered over 7 days, starting 2 days prior to TNBS challenge measured 5 days post TNBS challenge relative to vehicle-treated control. The data set is classed as functional, organism-based. An outline of the steps:
as §1

A short description of data set [5]: Fraction unbound in human plasma after 18 hrs by equilibrium dialysis method. The data set is classed as ADME, cell-free. The procedure, abridged: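 Plasma protein binding by equilibrium dialysis, 18 h at 37 °C.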
(In general: In equilibrium dialysis free small molecules cross a membrane that holds back macromolecules.)

The nature of data set [6]: Permeability across apical to basolateral side in human Caco2 cells at 10 uM after 60 mins. The data set is classed as ADME, cell-based. The conditions noted are these: Caco-2, read-out: permeability. A general note: Caco-2 monolayers are a common model of the intestinal barrier.
For data set [7], the system named is Mus musculus. Nature of the data set: Anticolitis activity in TNBS-induced C57Bl6 mouse acute colitis model assessed as decrease in degree of inflammation infiltrate, presence of erosion, ulceration, necrosis and depth, surface extension of lesions at 10 mg/kg, po qd administered over 7 days, starting 2 days prior to TNBS challenge measured 5 days post TNBS challenge by Giemsa staining relative to vehicle-treated control. The data set is classed as functional. Details: scale not given: the % may be the effect or the level left. The procedure, abridged:
as §1

For another data set, the target named is Cannabinoid receptor 1 (Homo sapiens, UniProt P21554). Nature of the data set: Displacement of [3H]-CP55940 from human CB1 receptor after 1 hr by scintillation counting analysis.
The target in another data set is hERG (KCNH2) (Homo sapiens, UniProt Q12809). Nature of the data set: Binding affinity to human ERG expressed in HEK293 cells assessed as inhibition of tail current at 1 uM after 5 to 10 mins by patch-clamp assay relative to control. In kind it is cell-based. As to conditions: HEK293 cells expressing human ERG. The procedure, abridged:
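hERG-expressing HEK 293 cells, conventional whole-cell patch clamp; compound at 1 μM applied cumulatively for 5–10 min at room temperature; tail current inhibition read.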
On the technique in general: Patch clamp records ionic current or voltage across a cell membrane.

For data set [8], the target named is T1, Cannabinoid receptor 2 (Homo sapiens, UniProt P34972). Nature of the data set: Agonist activity at human CB2 receptor after 1 hr by [35S]-GTPgammaS binding assay. In kind it is functional.
The subject of data set [9] is Mus musculus. The data set is described as follows: Anticolitis activity in TNBS-induced C57Bl6 mouse acute colitis model assessed as downregulation of TNF-alpha mRNA expression in colon at 10 mg/kg, po qd administered over 7 days, starting 2 days prior to TNBS challenge measured 5 days post TNBS challenge by real-time PCR analysis. In kind it is functional, organism-based. Also on record: dose 10 mg/kg. An outline of the steps: as §1

Another data set relates to MDCK-II. Nature of the data set: Inhibition of MDR1 in MDCK2 cells at 10 uM after 30 mins by calcein AM uptake assay relative to control. The data set is classed as cell-based. The conditions noted are these: Canis lupus familiaris. An outline of the steps: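 MDR1-MDCKII cells; P-gp function read as cellular calcein AM uptake after 30 min incubation at 37 °C.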
Data set [10] concerns Mus musculus. Nature of the data set: Anticolitis activity in TNBS-induced C57Bl6 mouse acute colitis model assessed as decrease in bowel thickness and areas of ulceration at 10 mg/kg, po qd administered over 7 days, starting 2 days prior to TNBS challenge measured 5 days post TNBS challenge (reference value: 4.9). In kind it is functional. The procedure, abridged: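 Mouse acute colitis induced by TNBS. Compound given orally in carboxymethyl cellulose (CMC) once daily at 0.1, 1 and 10 mg/kg for 7 days, starting 2 days before induction; controls received CMC alone. Mice euthanised 5 days after TNBS. Colon damage graded with a semiquantitative macroscopic score; mean ± SEM of 10 mice per group, compared with vehicle.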

Data set [11] can be described thus: Metabolic stability in human liver microsomes assessed as compound remaining at 1 uM after 60 mins. In kind it is ADME. The conditions noted are these: read-out: Stability. The procedure, abridged:
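Compound (1 μM) incubated with human liver microsomes (0.3 mg/mL) at 37 °C, sampled at 0 and 60 min; percent remaining reported.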

In data set [12] the target is T1, Cannabinoid receptor 2. The data set is described as follows: Displacement of [3H]-CP55940 from human CB2 receptor after 1 hr by scintillation counting analysis.

Sequence of Cannabinoid receptor 1 (P21554 whole entry): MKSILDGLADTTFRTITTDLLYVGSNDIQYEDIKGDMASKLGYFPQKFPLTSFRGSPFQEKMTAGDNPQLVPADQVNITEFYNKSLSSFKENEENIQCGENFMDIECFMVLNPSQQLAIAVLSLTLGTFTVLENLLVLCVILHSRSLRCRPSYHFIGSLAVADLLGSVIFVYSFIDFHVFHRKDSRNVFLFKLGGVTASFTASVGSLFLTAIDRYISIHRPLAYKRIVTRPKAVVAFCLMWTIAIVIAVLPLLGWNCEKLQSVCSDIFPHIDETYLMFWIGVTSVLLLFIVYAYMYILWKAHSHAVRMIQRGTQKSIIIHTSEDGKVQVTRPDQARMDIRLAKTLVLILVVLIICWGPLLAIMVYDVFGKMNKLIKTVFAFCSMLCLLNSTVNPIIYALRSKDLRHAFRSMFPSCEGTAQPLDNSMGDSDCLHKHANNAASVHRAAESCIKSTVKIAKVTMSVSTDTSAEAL
T1 sequence (P34972 whole entry): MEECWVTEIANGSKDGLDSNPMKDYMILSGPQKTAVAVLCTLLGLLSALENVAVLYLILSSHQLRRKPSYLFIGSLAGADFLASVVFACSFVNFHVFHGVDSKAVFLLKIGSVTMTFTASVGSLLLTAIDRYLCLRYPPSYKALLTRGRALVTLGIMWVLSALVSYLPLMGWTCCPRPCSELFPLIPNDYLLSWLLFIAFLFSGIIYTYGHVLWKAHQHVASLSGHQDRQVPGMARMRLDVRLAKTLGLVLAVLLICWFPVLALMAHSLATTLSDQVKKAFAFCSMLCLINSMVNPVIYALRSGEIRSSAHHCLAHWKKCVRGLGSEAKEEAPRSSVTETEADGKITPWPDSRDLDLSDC
Sequence of hERG (KCNH2) (Q12809 whole entry): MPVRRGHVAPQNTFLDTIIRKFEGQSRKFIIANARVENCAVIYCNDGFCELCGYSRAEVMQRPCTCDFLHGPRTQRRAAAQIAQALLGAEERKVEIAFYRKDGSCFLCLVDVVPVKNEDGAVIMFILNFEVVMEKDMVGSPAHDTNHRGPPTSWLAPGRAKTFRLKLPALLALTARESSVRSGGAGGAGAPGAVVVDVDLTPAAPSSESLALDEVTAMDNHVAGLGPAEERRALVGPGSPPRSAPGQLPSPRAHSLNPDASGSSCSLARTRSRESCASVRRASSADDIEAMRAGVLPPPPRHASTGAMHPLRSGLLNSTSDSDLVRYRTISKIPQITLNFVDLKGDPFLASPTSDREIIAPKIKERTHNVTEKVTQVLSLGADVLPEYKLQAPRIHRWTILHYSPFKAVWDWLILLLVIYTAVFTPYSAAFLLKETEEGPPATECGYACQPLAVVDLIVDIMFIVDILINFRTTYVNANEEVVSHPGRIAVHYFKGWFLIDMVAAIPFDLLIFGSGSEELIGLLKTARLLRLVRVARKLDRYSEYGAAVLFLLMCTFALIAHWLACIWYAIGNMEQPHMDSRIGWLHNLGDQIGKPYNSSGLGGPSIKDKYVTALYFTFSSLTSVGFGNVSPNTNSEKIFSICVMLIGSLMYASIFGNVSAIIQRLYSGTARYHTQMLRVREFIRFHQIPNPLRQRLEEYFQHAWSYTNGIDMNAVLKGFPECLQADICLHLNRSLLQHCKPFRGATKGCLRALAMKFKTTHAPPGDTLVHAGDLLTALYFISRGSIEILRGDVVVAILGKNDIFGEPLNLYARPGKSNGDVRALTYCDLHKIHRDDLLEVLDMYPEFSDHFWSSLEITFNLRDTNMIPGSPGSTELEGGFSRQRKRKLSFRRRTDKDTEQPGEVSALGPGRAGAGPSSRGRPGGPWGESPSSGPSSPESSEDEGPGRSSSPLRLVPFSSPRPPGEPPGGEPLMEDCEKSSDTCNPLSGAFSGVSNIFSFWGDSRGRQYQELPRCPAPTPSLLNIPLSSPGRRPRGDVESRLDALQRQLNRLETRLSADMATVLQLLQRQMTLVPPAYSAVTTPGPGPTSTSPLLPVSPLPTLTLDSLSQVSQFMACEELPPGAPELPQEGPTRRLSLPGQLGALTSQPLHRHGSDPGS

Broadly, the fraction unbound is the share of the substance not bound to proteins or other matrix. One may read the pKi as the negative decadic logarithm of the Ki, by convention in mol/L. By inhibition is commonly meant the percentage by which the read-out fell short of the control. Usually Emax stands for the size of the effect at its maximum, as opposed to the concentration needed. As for `CCCCCn1cc2c(=O)n(CC34CC5CC(CC(C5)C3)C4)nc-2c2ccccc21`, the outcome in the data set with Mus musculus [1] and in the data set with Mus musculus [4] was Active. For the same compound, the Activity result in the data set on Mus musculus [2] was “Dose-dependent effect”; in the data set with Mus musculus [3], “Dose-dependent effect”; with Mus musculus [7] it was 65%. In addition, the fraction unbound at 18 h in data set [5] is less than 1. The Papp A→B at 1 h, 10 µM in data set [6] was 0.8 ×10⁻⁶ cm/s. The pKi on Cannabinoid receptor 1 is less than 5.52. Further, the inhibition at 1 µM on hERG (KCNH2) turned out to be 35.5%. Besides, the Emax on Cannabinoid receptor 2 [8] stood at 163%. Moreover, in the data set on Mus musculus [9], the result was inactive. Also, the inhibition in the data set with MDCK-II was 30.6%. Also, the “fold change (FC)” value with Mus musculus [10] worked out at 1.7. The remaining at 1 h, 1 µM in data set [11] stood at 64%.
Take `CCCCCn1cc(C(=O)NCC23CC4CC(CC(C4)C2)C3)c(=O)c2ccccc21`: the pKi is 7.67 at Cannabinoid receptor 2 [12] and less than 5.52 on Cannabinoid receptor 1.
Taken in the same sequence, the figures for `CCCCCn1c(-c2ccccc2)c2c(=O)n(-c3cccc(C(F)(F)F)c3)nc-2c2ccccc21` were less than 5.52 and less than 5.52.
Compound `CCCCCn1cc2c(=O)n(CCC3CCCCC3)nc-2c2ccccc21` displayed an Emax on Cannabinoid receptor 2 [8] of 141%.
Regarding `CCCCCn1cc2c(=O)n(CCC34CC5CC(CC(C5)C3)C4)nc-2c2ccccc21`, the pKi at Cannabinoid receptor 1 is less than 5.52.
`CCCCCn1cc2c(=O)n(CC3CCCCC3)nc-2c2ccccc21` gave an Emax on Cannabinoid receptor 2 [8] of 149%.
On to `CCCCCn1cc2c(=O)n(-c3ccc(OC)cc3)nc-2c2ccccc21`, for which the pKi at Cannabinoid receptor 2 [12] and at Cannabinoid receptor 1 was less than 5.52 throughout.
In the case of `CCCCCn1cc(C(=O)NC23CC4CC(CC(C4)C2)C3)c(=O)c(-c2ccncc2)c1C`, the pKi on Cannabinoid receptor 1 is less than 6.00.
With `CCCCCn1c(-c2ccccc2)c2c(=O)n(Cc3ccccc3)nc-2c2ccccc21`, the pKi on Cannabinoid receptor 2 [12] and on Cannabinoid receptor 1 was less than 5.52 throughout.
Turning to `CCCCCn1cc2c(=O)n(-c3cccc(C(F)(F)F)c3)nc-2c2ccccc21`, the pKi was 7.53 at Cannabinoid receptor 2 [12] and less than 5.52 at Cannabinoid receptor 1.
The like results for `CCCCCn1cc2c(=O)n(-c3ccccc3)nc-2c2ccccc21` were, in that order, 5.86 and less than 5.52.
Taken in the same sequence, the figures for `CCCCCn1c(-c2ccccc2)c2c(=O)[nH]nc-2c2ccccc21` were less than 5.52 and less than 5.52.
The like results for `CCCCCn1c(-c2ccccc2)c2c(=O)n(-c3ccc(OC)cc3)nc-2c2ccccc21` were, in that order, less than 5.52 and less than 5.52.
Consider `CCCCCn1c(-c2ccccc2)c2c(=O)n(CCCc3ccccc3)nc-2c2ccccc21`, for which the pKi at Cannabinoid receptor 2 [12] and on Cannabinoid receptor 1 was less than 5.52 in each case.
As to `CCCCCn1c(-c2ccccc2)c2c(=O)n(-c3ccccc3)nc-2c2ccccc21`, the pKi on Cannabinoid receptor 2 [12] and at Cannabinoid receptor 1 was less than 5.52 each time.
On to `CCCCCn1cc2c(=O)n(CCCc3ccccc3)nc-2c2ccccc21`, for which the pKi at Cannabinoid receptor 2 [12] and on Cannabinoid receptor 1 was less than 5.52 each time.
As for `CCCCCn1cc2c(=O)n(C3CCCCC3)nc-2c2ccccc21`, on Cannabinoid receptor 2 [8], the Emax was determined as 160%.
